Assay results as given in ChEMBL document CHEMBL3259653, “Potent and selective inhibitors of human reticulocyte 12/15-lipoxygenase as anti-stroke therapies” (J Med Chem, 2014).
Active and inactive are the calls of the source. The rule behind the calls is not given here.

Tests used:
[1] = biological target: T1, Polyunsaturated fatty acid lipoxygenase ALOX15 (Mus musculus) (UniProt P39654); experiment: Inhibition of 12/15-lipoxygenase in mouse HT22 cells assessed as protection against glutamate-induced cell death after 24 hrs by LDH release assay; type: cell-based; conditions: HT-22
T1 sequence (whole entry): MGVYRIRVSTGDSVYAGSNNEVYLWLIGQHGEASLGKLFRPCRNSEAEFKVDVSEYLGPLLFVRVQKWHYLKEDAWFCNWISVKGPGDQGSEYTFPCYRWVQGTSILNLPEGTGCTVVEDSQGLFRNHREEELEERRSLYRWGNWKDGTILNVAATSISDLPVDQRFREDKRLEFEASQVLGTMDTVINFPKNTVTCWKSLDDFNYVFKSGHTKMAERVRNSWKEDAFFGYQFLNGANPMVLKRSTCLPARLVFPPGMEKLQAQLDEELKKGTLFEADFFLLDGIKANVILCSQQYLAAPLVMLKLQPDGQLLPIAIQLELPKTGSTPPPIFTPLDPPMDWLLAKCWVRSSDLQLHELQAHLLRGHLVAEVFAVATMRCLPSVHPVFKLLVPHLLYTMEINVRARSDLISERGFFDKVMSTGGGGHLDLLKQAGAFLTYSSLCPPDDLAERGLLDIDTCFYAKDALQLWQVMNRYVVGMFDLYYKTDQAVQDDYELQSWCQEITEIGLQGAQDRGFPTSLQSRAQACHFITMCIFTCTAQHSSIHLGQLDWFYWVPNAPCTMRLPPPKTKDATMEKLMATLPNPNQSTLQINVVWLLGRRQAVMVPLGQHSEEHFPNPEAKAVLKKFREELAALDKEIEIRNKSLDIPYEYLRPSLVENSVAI
Method in brief: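 HT22 mouse hippocampal cells were grown in DMEM with 10% FBS and penicillin/streptomycin, seeded at 1 × 10^4 cells/well and treated 18 h later at 50–70% confluence. Medium was exchanged for fresh medium with 5 mM glutamate plus compound or DMSO (≤0.1% final). Death was scored as percent LDH released to the medium versus the cell extract, background-subtracted.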

[2] = test system: Mus musculus; experiment: Neuroprotective activity in C57BL6J mouse distal middle cerebral artery occlusion model of permanent focal ischemia assessed as reduction in infarct size at 50 mg/kg, ip administered 2 hrs post ischemia induction measured after 24 hrs by TTC staining relative to vehicle-treated control; type: functional; design: scale not given: the % may be the effect or the level left; conditions: route intraperitoneal
Method in brief: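 FeCl3-induced distal MCA occlusion: 10% FeCl3-saturated filter paper on intact dura along MCA under 1.5% isoflurane in N2O/O2, body temperature held at 37 ± 0.3 °C, rCBF followed by laser doppler for 3 h. Compound or DMSO vehicle given IP after 2 h ischemia. Sacrifice at 24 h; TTC staining of 1 mm slices, indirect infarct volume; surgeon and assessor blinded.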

[3] = test system: Brain; experiment: Cmax in CD1 mouse brain at 30 mg/kg, ip; type: ADME, organism-based; design: dose 30 mg/kg, route intraperitoneal; conditions: in vivo
Method in brief: (§1)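 Male CD1 mice, 6–8 weeks old, given a single 30 mg/kg IP dose formulated as a solution in 10% Solutol, 10% Cremophor EL and 20% PEG 400 in saline. Plasma and brain were sampled at eight time points over 24 h, in triplicate. Study run at a contract lab.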

[4] = test system: Plasma; experiment: Half life in CD1 mouse plasma at 30 mg/kg, ip; type: ADME, organism-based; design: dose 30 mg/kg, route intraperitoneal; conditions: in vivo; method in brief: as §1
[5] = test system: Liver; experiment: Half life in mouse liver microsomes in presence of NADPH; type: ADME
Method in brief: (§2)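 Rat or mouse liver microsomes were incubated with NADPH, and half-life was taken from compound depletion. Run at a contract lab.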

[6] = test system: Brain; experiment: Half life in CD1 mouse brain at 30 mg/kg, ip; type: ADME, organism-based; design: dose 30 mg/kg, route intraperitoneal; conditions: in vivo; method in brief: as §1
[7] = Metabolic stability in mouse plasma assessed as compound remaining measured at 2 hrs; type: ADME, cell-free; conditions: read-out: Stability
Method in brief: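 Compound was incubated in mouse plasma, and the percent remaining was measured at 2 h. Run at a contract lab.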

[8] = biological target: T2, Prostaglandin G/H synthase 2 (Homo sapiens) (UniProt P35354); experiment: Inhibition of human COX-2 using arachidonic acid as substrate assessed as consumption of oxygen at 5 uM preincubated for 5 mins followed by substrate addition by oxygen electrode-based assay relative to control
T2 sequence (whole entry): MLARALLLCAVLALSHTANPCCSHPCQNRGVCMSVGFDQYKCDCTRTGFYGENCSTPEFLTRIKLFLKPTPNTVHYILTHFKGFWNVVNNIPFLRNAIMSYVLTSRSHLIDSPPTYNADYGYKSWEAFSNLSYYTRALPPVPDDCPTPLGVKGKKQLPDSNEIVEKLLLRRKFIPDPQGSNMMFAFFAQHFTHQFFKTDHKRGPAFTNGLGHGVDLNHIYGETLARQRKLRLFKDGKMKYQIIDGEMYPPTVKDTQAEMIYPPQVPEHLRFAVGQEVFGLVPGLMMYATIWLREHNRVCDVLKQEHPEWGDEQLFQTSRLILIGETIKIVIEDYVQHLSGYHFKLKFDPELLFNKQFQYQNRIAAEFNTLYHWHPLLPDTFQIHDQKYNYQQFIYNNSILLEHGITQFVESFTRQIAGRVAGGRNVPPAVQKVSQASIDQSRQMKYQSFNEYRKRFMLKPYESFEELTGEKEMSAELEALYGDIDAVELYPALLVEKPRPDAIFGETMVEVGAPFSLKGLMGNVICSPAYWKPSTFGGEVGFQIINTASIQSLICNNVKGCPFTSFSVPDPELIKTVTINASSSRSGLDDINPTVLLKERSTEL
Method in brief: (§3)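 COX-1 or COX-2 (2–5 μg) in 0.1 M Tris-HCl pH 8.0 with 5 mM EDTA, 2 mM phenol and 1 μM hematin at 37 °C. Inhibitor was preincubated 5 min, then 100 μM arachidonic acid was added. Oxygen consumption was read on an oxygen electrode, and percent inhibition was calculated against a DMSO control, with indomethacin as positive control.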

[9] = test system: Liver microsome; experiment: Metabolic stability in rat liver microsomes measured over 1 hr in absence of NADPH; type: ADME
Method in brief: (§4)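 Liver microsomes (mouse or rat) were incubated without NADPH over a 1 h period, and compound degradation was followed. Run at a contract lab.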

[10] = Stability of the compound in DPBS buffer at pH 7.4 measured over 48 hrs; type: physicochemical; conditions: pH 7.4, 48 h
[11] = test system: Liver microsome; experiment: Half life in rat liver microsomes in presence of NADPH; type: ADME; method in brief: as §2
[12] = test system: Liver; experiment: Metabolic stability in mouse liver microsomes measured over 1 hr in absence of NADPH; type: ADME; method in brief: as §4
[13] = Stability of the compound in buffer at pH 2 measured over 48 hrs; type: physicochemical; conditions: pH 2, 48 h
[14] = test system: Plasma; experiment: Cmax in CD1 mouse plasma at 30 mg/kg, ip; type: ADME, organism-based; design: dose 30 mg/kg, route intraperitoneal; conditions: in vivo; method in brief: as §1
[15] = Stability of the compound in buffer at pH 9 measured over 48 hrs; type: physicochemical; conditions: pH 9, 48 h
[16] = biological target: T1, Polyunsaturated fatty acid lipoxygenase ALOX15 (Mus musculus); experiment: Inhibition of 12/15-lipoxygenase in mouse HT22 cells assessed as reduction of 12-HETE production at 10 uM after 24 hrs by HPLC/MS analysis; type: cell-based; conditions: HT-22
Method in brief: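 HT22 cells were grown in 75 cm² flasks in phenol red-free DMEM with 5% FBS and treated at 50–70% confluence with 5 mM glutamate with or without compound. After 24 h the eicosanoid fraction of the medium was isolated on a C-18 cartridge. 12-HETE was quantified by HPLC/MS against a 12(S)-HETE standard curve.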

[17] = biological target: T3, Prostaglandin G/H synthase 1 (Ovis aries) (UniProt P05979); experiment: Inhibition of ovine COX-1 using arachidonic acid as substrate assessed as consumption of oxygen at 5 uM preincubated for 5 mins followed by substrate addition by oxygen electrode-based assay relative to control; method in brief: as §3
T3 sequence (whole entry): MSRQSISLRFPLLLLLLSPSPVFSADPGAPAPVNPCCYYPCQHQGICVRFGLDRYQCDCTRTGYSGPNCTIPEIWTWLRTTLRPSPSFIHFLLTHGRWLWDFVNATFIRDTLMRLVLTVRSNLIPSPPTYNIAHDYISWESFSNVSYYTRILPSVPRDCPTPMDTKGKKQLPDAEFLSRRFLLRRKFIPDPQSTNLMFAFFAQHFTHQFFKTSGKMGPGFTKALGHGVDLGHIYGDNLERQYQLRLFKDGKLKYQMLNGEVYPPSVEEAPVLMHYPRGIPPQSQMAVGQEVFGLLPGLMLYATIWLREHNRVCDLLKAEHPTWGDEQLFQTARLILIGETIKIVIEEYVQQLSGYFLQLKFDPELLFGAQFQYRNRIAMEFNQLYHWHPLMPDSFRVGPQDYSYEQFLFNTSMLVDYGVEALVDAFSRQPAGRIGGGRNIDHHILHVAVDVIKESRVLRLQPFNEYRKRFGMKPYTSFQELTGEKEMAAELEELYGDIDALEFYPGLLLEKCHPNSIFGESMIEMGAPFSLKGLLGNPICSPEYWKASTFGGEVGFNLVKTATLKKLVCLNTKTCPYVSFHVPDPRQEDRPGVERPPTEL

CNc1oc(-c2cccc3ccccc23)nc1C#N
inhibition [1]: Dose-dependent effect
Activity [2]: 30%
Cmax [3]: 28.8 µM
t1/2 [4]: 1.1 h
t1/2 [5]: 5.5 min
t1/2 [6]: 1 h
remaining at 2 h [7]: 100%
inhibition [8]: < 10%
Stability [9]: Stable
Stability [10]: Stable
t1/2 [11]: 18 min
Stability [12]: Stable
Stability [13]: Stable
Cmax [14]: 13.8 µM
Stability [15]: Stable
inhibition [16]: Active
inhibition [17]: < 10%
